ChEMBL document CHEMBL1123990, “The in vitro dental plaque inhibitory properties of a series of N-[1-alkyl-4(1H)-pyridinylidene]alkylamines” (1988)
In brackets after ≈: the same amount, converted by molar mass.

Key:
[1] = test system: Actinomyces viscosus; assay: Chlorohexidine coefficient for Actinomyces viscosus M-100; type: functional
Procedure, shortened: (§1)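 Hydroxylapatite-grown plaques were exposed once daily for 2 min to varying concentrations of agent until the organisms were killed. The highest level tested was 0.2% w/v for 5 days. Tests were run in duplicate. PBI is the concentration (mM) × duration (min) × frequency (days) needed for plaque kill. CC is the chlorhexidine PBI divided by the test-agent PBI.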

[2] = test system: Actinomyces viscosus; assay: Plaque bactericidal index against Actinomyces viscosus M-100 measured as chlorohexidine coefficient; type: functional; procedure, shortened: as §1
[3] = test system: Streptococcus sobrinus; assay: Minimal bactericidal concentration against Streptococcus sobrinus 6715-13; type: functional
Procedure, shortened: (§2)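 Plaques were grown on standardized ceramic hydroxylapatite plates and immersed once in agent for 30 min. They were rinsed with sterile distilled water, moved to fresh broth and incubated anaerobically at 37 °C. Kill meant no further culture acid production, no turbidity change, and no growth when 48-h post-treatment plaque samples were subcultured. Tests were run in duplicate.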

[4] = test system: Streptococcus sobrinus; assay: Plaque bactericidal index against Streptococcus sobrinus 6715-13 measured as chlorohexidine coefficient; type: functional; procedure, shortened: as §1
[5] = test system: Streptococcus sobrinus; assay: Chlorohexidine coefficient for Streptococcus sobrinus 6715-13; type: functional; procedure, shortened: as §1
[6] = test system: Actinomyces viscosus; assay: Plaque bactericidal index against Actinomyces viscosus M-100 measured as chlorohexidine coefficient; d=Not bactericidal at highest concentration tested (0.2% w/v, 2min, 5 days); type: functional, organism-based; procedure, shortened: as §1
[7] = test system: Streptococcus sobrinus; assay: Plaque bactericidal index against Streptococcus sobrinus 6715-13 measured as chlorohexidine coefficient; d=Not bactericidal at highest concentration tested (0.2% w/v, 2min, 5 days); type: functional, organism-based; procedure, shortened: as §1
[8] = test system: Streptococcus sobrinus; assay: Minimal bactericidal concentration against Streptococcus sobrinus 6715-13.; type: functional; procedure, shortened: as §2

Structure (SMILES)	CC [1]	PBI [2]	MBC [3] [µM]	PBI [4]	CC [5]	PBI [6]	PBI [7]	MBC [8] [µM]
CCCCCCCCCn1ccc(=NCCCCCCC)cc1.Cl	1.7	11.3	1410	8.5	3			
CCCCCCN=c1ccn(CCCCCC)cc1			1580 (≈ 415 µg/mL)			Not bactericidal	Not bactericidal	
CCCCCCCCN=c1ccn(CCCCCCCCCCn2ccc(=NCCCCCCCC)cc2)cc1 [OCTENIDINE]	1	19.2	3200 (≈ 1760 µg/mL)	25.6	1			
CCCCCCCCN=c1ccn(Cc2ccccc2)cc1.Cl	1.6	12	1500	24	1.1			
Br.CCCCCCCCN=c1ccn(CC(CC)CCCC)cc1 (centres undefined)	1.5	12.5	1250	12.5	2			
CCCCCCCn1ccc(=NCCCCCC)cc1.Cl	3	6.4		12.8	2			1600
CCCCCCCCCCCCN=c1ccn(C)cc1.I	1	19.2	1240	12.4	2.1			
CCCCCCCCCCCCCCN=c1ccn(Cc2ccccc2)cc1			240 (≈ 91.3 µg/mL)			Not bactericidal	Not bactericidal	
Br.CCCCCCCCN=c1ccn(CCCCCCC)cc1	2.5	7.8	1300	7.8	3.3			
CCCCCCCCN=c1ccn(Cc2ccc(Cl)cc2)cc1.Cl	3.6	5.4	270	10.9	2.3			
Br.CCCCCCCN=c1ccn(CCCCCCC)cc1	4	5.4	1350	8	3.2			
N=C(NCCCCCCNC(=N)NC(=N)Nc1ccc(Cl)cc1)NC(=N)Nc1ccc(Cl)cc1 [CHLORHEXIDINE]		19.2	3200 (≈ 1620 µg/mL)	25.6				
Br.CCCCC(CC)CN=c1ccn(CC(CC)CCCC)cc1 (centres undefined)	1	20	1250	20	1.3			
CCCCCCCCCN=c1ccn(CCCCCC)cc1.Cl	6.6	2.9	290	2.9	8.8			
